Data from ChEMBL document CHEMBL3046321, “Preparation of achiral and chiral (E)-enaminopyran-2,4-diones and their phytotoxic activity” (2009).

What was measured:
[1] = system: Urochloa decumbens; test: Phytotoxicity against Urochloa decumbens seeds assessed as inhibition of root biomass development at 5x10'-5 mol/kg measured at 21 days after seed sowing by green house trials; format: functional
[2] = system: Sorghum bicolor; test: Phytotoxic activity against Sorghum bicolor seeds assessed as inhibition of radicle growth at 10^-3 mol/l at 25 degC after 72 hr by filter-paper based radicle elongation assay; format: functional
Method in brief: (§1)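 Test compounds suspended and sonicated 5 min. Aliquots of 4 mL wetted two sheets of filter paper in glass Petri dishes, with 20 seeds per dish. Tested at 10⁻⁴ and 10⁻³ mol L⁻¹. Incubated 72 h at 25 °C under fluorescent light. Radicle length measured and germination recorded (radicle ≥1 mm). Completely randomized design, five replications. Results as % radicle growth inhibition vs untreated controls; Tukey's test, P 0.05.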

[3] = system: Ipomoea grandifolia; test: Phytotoxicity against Ipomoea grandifolia pre-germinated seeds assessed as inhibition of aerial parts development at 5x10'-4 mol/l at 28 degC after 24 to 48 hr by sand based radicle elongation assay; format: functional
[4] = system: Urochloa decumbens; test: Stimulation of aerial parts development in Urochloa decumbens pregerminated seeds at 5x10'-4 mol/l at 28 degC after 24 to 48 hr by sand based radicle elongation assay; format: functional
[5] = system: Ipomoea grandifolia; test: Phytotoxicity against Ipomoea grandifolia seeds assessed as inhibition of root biomass development at […] measured at 21 days after seed sowing by green house trials
[6] = system: Ipomoea grandifolia; test: Phytotoxicity against Ipomoea grandifolia seeds assessed as inhibition of aerial parts development at 5x10'-5 mol/kg measured at 21 days after seed sowing by green house trials; format: functional
[7] = system: Cucumis sativus; test: Phytotoxic activity against Cucumis sativus (cucumber)seeds assessed as inhibition of radicle growth at 10^-4 mol/l at 25 degC after 72 hr by filter-paper based radicle elongation assay; format: functional; method in brief: as §1
[8] = system: Urochloa decumbens; test: Stimulation of root biomass development in Urochloa decumbens pregerminated seeds at 5x10'-4 mol/l at 28 degC after 24 to 48 hr by sand based radicle elongation assay; format: functional
[9] = system: Sorghum bicolor; test: Phytotoxic activity against Sorghum bicolor seeds assessed as inhibition of radicle growth at 10^-4 mol/l at 25 degC after 72 hr by filter-paper based radicle elongation assay; format: functional; method in brief: as §1
[10] = system: Urochloa decumbens; test: Phytotoxicity against Urochloa decumbens seeds assessed as inhibition of aerial parts development at 5x10'-5 mol/kg measured at 21 days after seed sowing by green house trials; format: functional
[11] = system: Ipomoea grandifolia; test: Phytotoxicity against Ipomoea grandifolia pre-germinated seeds assessed as inhibition of root biomass development at 5x10'-4 mol/l at 28 degC after 24 to 48 hr by sand based radicle elongation assay; format: functional
[12] = system: Cucumis sativus; test: Phytotoxic activity against Cucumis sativus (cucumber)seeds assessed as inhibition of radicle growth at 10^-3 mol/l at 25 degC after 72 hr by filter-paper based radicle elongation assay; format: functional; method in brief: as §1
[13] = system: Urochloa decumbens; test: Phytotoxicity against Urochloa decumbens pregerminated seeds assessed as inhibition of root biomass development at 5x10'-4 mol/l at 28 degC after 24 to 48 hr by sand based radicle elongation assay; format: functional
[14] = system: Urochloa decumbens; test: Phytotoxicity against Urochloa decumbens pregerminated seeds assessed as inhibition of aerial parts development at 5x10'-4 mol/l at 28 degC after 24 to 48 hr by sand based radicle elongation assay; format: functional

With `COC(=O)[C@@H](N/C(C)=C1\C(=O)C=C(C)OC1=O)C(C)C` the “inhibition (INH)” value [1] was -45.7%, the inhibition at 1000 µM [2] was 70.5% and the inhibition at 500 µM [3] was 68%. For the same molecule, the Activity [4] was 46%, the “inhibition (INH)” value [5] was 65.3% and the “inhibition (INH)” value [6] was 67.7%. For the same molecule, the inhibition at 100 µM [7] was -6.4%, the Activity [8] was 46% and the inhibition at 100 µM [9] was 17.2%. For the same molecule, the “inhibition (INH)” value [10] was -47.4%, the inhibition at 500 µM [11] was 65% and the inhibition at 1000 µM [12] was 80.8%.

In the case of `COc1ccc(N/C(C)=C2\C(=O)C=C(C)OC2=O)cc1`, the inhibition at 1000 µM [2] is reported as 48.2%, the inhibition at 100 µM [7] is reported as 1.4% and the inhibition at 100 µM [9] is reported as 28.4%. The inhibition at 1000 µM [12] was 33.4%.

`CC1=CC(=O)/C(=C(/C)Nc2ccccc2)C(=O)O1` showed an inhibition at 1000 µM [2] of 62%, an inhibition at 100 µM [7] of -10.4% and an inhibition at 100 µM [9] of 7.2%. For the same molecule, the inhibition at 1000 µM [12] was 81.1%.

For `CC[C@H](C)N/C(C)=C1\C(=O)C=C(C)OC1=O`, the “inhibition (INH)” value [1] was 65.5%, the inhibition at 1000 µM [2] was 79.3% and the inhibition at 500 µM [3] was 84%. For the same molecule, the “inhibition (INH)” value [5] was 83%, the “inhibition (INH)” value [6] was 84.4% and the inhibition at 100 µM [7] was 15%. For the same molecule, the inhibition at 500 µM [13] was 66%, the inhibition at 100 µM [9] was 46.2% and the “inhibition (INH)” value [10] was 70.8%. The inhibition at 500 µM [14] was 71%, the inhibition at 500 µM [11] was 81% and the inhibition at 1000 µM [12] was 87.5%.

Molecule `CC1=CC(=O)/C(=C(/C)NNc2ccccc2)C(=O)O1` has an inhibition at 1000 µM [2] of 27.2%, an inhibition at 100 µM [7] of 29.5% and an inhibition at 100 µM [9] of -26.5%. For the same molecule, the inhibition at 1000 µM [12] was 19.2%.

For `COC(=O)[C@H](Cc1ccccc1)N/C(C)=C1\C(=O)C=C(C)OC1=O`, the inhibition at 1000 µM [2] was 24.4%, the inhibition at 100 µM [7] was 2.1% and the inhibition at 100 µM [9] was -10.8%. For the same molecule, the inhibition at 1000 µM [12] was 63.1%.

`CC1=CC(=O)/C(=C(/C)NNc2ccc([N+](=O)[O-])cc2[N+](=O)[O-])C(=O)O1` showed an inhibition at 1000 µM [2] of 75.8%, an inhibition at 100 µM [7] of 23.4% and an inhibition at 100 µM [9] of 8.3%. The inhibition at 1000 µM [12] was 77.6%.

With `CC1=CC(=O)/C(=C(/C)NCc2ccccc2)C(=O)O1` the “inhibition (INH)” value [1] was 39.3%, the inhibition at 1000 µM [2] was 70.8% and the inhibition at 500 µM [3] was 84%. For the same molecule, the “inhibition (INH)” value [5] was 79.6%, the “inhibition (INH)” value [6] was 85.9% and the inhibition at 100 µM [7] was 20.1%. For the same molecule, the inhibition at 100 µM [9] was 45%, the “inhibition (INH)” value [10] was 22.8% and the inhibition at 500 µM [11] was 81%. The inhibition at 1000 µM [12] was 65.5%.

With `CC1=CC(=O)/C(=C(/C)Nc2cc(Cl)c([N+](=O)[O-])cc2O)C(=O)O1` the “inhibition (INH)” value [1] was -24%, the inhibition at 1000 µM [2] was 64.4% and the Activity [4] was 20%. For the same molecule, the “inhibition (INH)” value [5] was 32%, the “inhibition (INH)” value [6] was 43.7% and the inhibition at 100 µM [7] was 21.8%. For the same molecule, the Activity [8] was 24%, the inhibition at 100 µM [9] was 4.3% and the “inhibition (INH)” value [10] was -20.3%. The inhibition at 1000 µM [12] was 81.4%.

`CCCN/C(C)=C1\C(=O)C=C(C)OC1=O` gave an inhibition at 1000 µM [2] of 75.4%, an inhibition at 100 µM [7] of -15.7% and an inhibition at 100 µM [9] of 19.9%. It also gave an inhibition at 1000 µM [12] of 46.2%.

`CC1=CC(=O)/C(=C(/C)Nc2ccccc2Cl)C(=O)O1` was tested, and the inhibition at 1000 µM [2] was 85.2%, the inhibition at 100 µM [7] was 54.5% and the inhibition at 100 µM [9] was 32.9%. For the same molecule, the inhibition at 1000 µM [12] was 88.3%.

`CC1=CC(=O)/C(=C(/C)Nc2cc([N+](=O)[O-])ccc2O)C(=O)O1` was tested, and the “inhibition (INH)” value [1] was 15.3%, the inhibition at 1000 µM [2] was 55.6% and the inhibition at 500 µM [3] was 76%. The “inhibition (INH)” value [5] was 79.9%, the “inhibition (INH)” value [6] was 78.9% and the inhibition at 100 µM [7] was -12.4%. The inhibition at 500 µM [13] was 15%, the inhibition at 100 µM [9] was 3.9% and the “inhibition (INH)” value [10] was 15%. The inhibition at 500 µM [14] was 15%, the inhibition at 500 µM [11] was 81% and the inhibition at 1000 µM [12] was 58.1%.

In the case of `CC1=CC(=O)/C(=C(/C)Nc2ccccc2O)C(=O)O1`, the inhibition at 1000 µM [2] is reported as 73.7%, the inhibition at 100 µM [7] is reported as 7.8% and the inhibition at 100 µM [9] is reported as 39.9%. It also gave an inhibition at 1000 µM [12] of 69.3%.

For `CC(=O)C1C(=O)C=C(C)OC1=O` (stereo not drawn) [DEHYDROACETIC ACID], the “inhibition (INH)” value [1] was -67.7%, the inhibition at 1000 µM [2] was 82.7% and the Activity [4] was 41%. For the same molecule, the “inhibition (INH)” value [5] was 40.7%, the “inhibition (INH)” value [6] was 7.6% and the inhibition at 100 µM [7] was 36.7%. It also gave an inhibition at 500 µM [13] of 41%, an Activity [8] of 68% and an inhibition at 100 µM [9] of 34.6%. The “inhibition (INH)” value [10] was -41.2%, the inhibition at 500 µM [14] was 8% and the inhibition at 1000 µM [12] was 87.6%.

In the case of `COC(=O)CN/C(C)=C1\C(=O)C=C(C)OC1=O`, the “inhibition (INH)” value [1] is reported as 43.3%, the inhibition at 1000 µM [2] is reported as 59.3% and the inhibition at 500 µM [3] is reported as 42%. For the same molecule, the “inhibition (INH)” value [5] was 34.3%, the “inhibition (INH)” value [6] was 41.7% and the inhibition at 100 µM [7] was -15.3%. The inhibition at 500 µM [13] was 44%, the inhibition at 100 µM [9] was 7% and the “inhibition (INH)” value [10] was 33.3%. It also gave an inhibition at 500 µM [14] of 33%, an inhibition at 500 µM [11] of 34% and an inhibition at 1000 µM [12] of 69.1%.

`CCCCN/C(C)=C1\C(=O)C=C(C)OC1=O` showed an inhibition at 1000 µM [2] of 79.7%, an inhibition at 100 µM [7] of -10.4% and an inhibition at 100 µM [9] of 48.3%. It also gave an inhibition at 1000 µM [12] of 44%.

`COC(=O)[C@H](C)N/C(C)=C1\C(=O)C=C(C)OC1=O` was tested, and the “inhibition (INH)” value [1] was 43.4%, the inhibition at 1000 µM [2] was 71.7% and the inhibition at 500 µM [3] was 57%. For the same molecule, the “inhibition (INH)” value [5] was 61.7%, the “inhibition (INH)” value [6] was 56.9% and the inhibition at 100 µM [7] was -0.3%. The inhibition at 500 µM [13] was 46%, the inhibition at 100 µM [9] was 21.6% and the “inhibition (INH)” value [10] was 33.3%. The inhibition at 500 µM [14] was 33%, the inhibition at 500 µM [11] was 62% and the inhibition at 1000 µM [12] was 76.3%.
